Results: ChEMBL document CHEMBL4265954, “Discovery of potent liver-selective stearoyl-CoA desaturase-1 (SCD1) inhibitors, thiazole-4-acetic acid derivatives, for the treatment of diabetes, hepatic steatosis, and obesity” (Eur J Med Chem, 2018)

How the values were obtained:
Mus musculus [1] = assay: Ex vivo inhibition of SCD1 in C57BL/6J mouse eyelid assessed as residual activity at 1 mg/kg, po treated for 6 hrs followed by incubation with [14C]stearoyl-CoA substrate for 30 mins by TLC assay relative to control; assay type: organism-based
Summary of the method: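 Male 6-week-old C57BL/6J mice dosed orally as a suspension in 0.5% methylcellulose. Liver or eyelid was taken 6 or 24 h later and homogenized in 100 mM Tris-HCl pH 7.4 with 0.25 M sucrose. S9 was obtained at 10,000 × g, 4 °C. S9 was incubated with [14C]stearoyl-CoA, NADH, MgCl2 and cytochrome b5 at room temperature, 10 min for liver and 30 min for eyelid. Lipids were saponified and run on AgNO3 TLC to quantify stearate and oleate. Result is % of vehicle control.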

Cytochrome P450 1A2 = target: T1, Cytochrome P450 1A2 (Homo sapiens, UniProt P05177); assay: Inhibition of CYP1A2 (unknown origin); assay type: ADME
T1 sequence (P05177 whole entry): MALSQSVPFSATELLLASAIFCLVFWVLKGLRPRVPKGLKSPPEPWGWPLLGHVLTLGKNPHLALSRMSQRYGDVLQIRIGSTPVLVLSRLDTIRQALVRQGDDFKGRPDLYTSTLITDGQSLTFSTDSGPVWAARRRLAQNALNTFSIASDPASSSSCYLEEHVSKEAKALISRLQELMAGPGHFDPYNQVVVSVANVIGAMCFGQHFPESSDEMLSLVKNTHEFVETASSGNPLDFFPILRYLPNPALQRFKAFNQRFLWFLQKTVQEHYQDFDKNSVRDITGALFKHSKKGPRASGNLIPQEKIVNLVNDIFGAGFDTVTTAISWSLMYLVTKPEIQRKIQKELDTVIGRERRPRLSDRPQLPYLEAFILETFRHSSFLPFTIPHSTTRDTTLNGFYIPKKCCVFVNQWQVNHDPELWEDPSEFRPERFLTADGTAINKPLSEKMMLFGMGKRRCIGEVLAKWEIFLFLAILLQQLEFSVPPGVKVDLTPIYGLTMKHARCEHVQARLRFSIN

[2] = Tmax in C57BL/6J mouse at 10 mg/kg, po; assay type: ADME, organism-based; conditions: in vivo
Summary of the method: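 Two male C57BL/6J mice per route, 10 mg/kg po and 1 mg/kg iv. Plasma concentration–time profiles gave Cmax, tmax, terminal half-life and AUC0-inf. Bioavailability was derived from the po and iv data.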

[3] = AUC (0 to infinity) in C57BL/6J mouse at 10 mg/kg, po; assay type: ADME, organism-based; set-up: dose 10 mg/kg, time infinity, route oral; conditions: in vivo
[4] = Metabolic stability in rat liver S9 fraction after 1 hr; assay type: ADME, subcellular; conditions: read-out: Stability
Mus musculus [5] = assay: Antidiabetic activity in high fat diet fed C57BL/6J mouse assessed as reduction in plasma glucose AUC (0 to 120 mins) administered orally as diet mixture for 43 days and measured on day 22 of administration after overnight fasting by OGTT method; assay type: functional, organism-based
Summary of the method: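 Male? not stated. C57BL/6J mice fed high fat diet for one month, then given compound as HFD admixture (0.0040% or 0.0133%) for ~3 or 10 mg/kg/day over 43 days (10–16 weeks of age); controls on normal chow or HFD. Day 22: overnight fast, glucose load 1 g/kg; plasma glucose at 0, 0.5, 1, 2 h, AUC calculated; n=5–8, mean ± SD, Dunnett's test.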

Rattus norvegicus [6] = assay: Ex vivo inhibition of SCD1 in high sucrose diet Sprague-Dawley rat epididymal adipose tissue treated orally for 6 hrs followed by incubation with [14C]stearoyl-CoA substrate for 10 mins by TLC assay; assay type: organism-based; conditions: po
Summary of the method: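 Sprague-Dawley rats on a high sucrose diet, given oral 1 or 10 mg/kg. Liver, epididymal adipose and eyelid were taken 6 h later and homogenized. S9 SCD activity was measured by [14C]stearoyl-CoA conversion to oleate and quantified by AgNO3 TLC imaging. Result is % remaining activity versus control, mean ± SD, n=3.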

[7] = Drug uptake in high sucrose diet Sprague-Dawley rat liver at 10 mg/kg, po treated after 6 hrs; assay type: ADME, organism-based; conditions: read-out: Drug uptake
Summary of the method: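 Sprague-Dawley rats on a high sucrose diet, given a single oral 10 mg/kg dose. Plasma, liver and eyelid drug concentrations were measured 6 h later, n=3. Liver/eyelid ratio was taken from the tissue concentrations.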

Rattus norvegicus [8] = assay: Anti-hepatic steatosis activity in high sucrose very low fat diet fed Sprague-Dawley rat assessed as reduction in triglyceride level in liver administered orally once daily for 8 days and measured on day 8 post last dose; assay type: functional, organism-based
Summary of the method: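 SD rats kept on a high sucrose very low fat diet, dosed orally at 1 or 10 mg/kg once daily for 8 days. On day 8, liver slices were homogenized in methanol and extracted with methanol/chloroform. The supernatant was dried under N2 and redissolved in 2-propanol. Triglyceride was read on an automatic analyzer and expressed as mg/g tissue.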

Activity (Mus musculus [1]): 97%
IC50 (Cytochrome P450 1A2): > 50 µM
Tmax [2]: 1 h
AUC(0-inf) [3]: 10.2 µM·h
remaining at 1 h [4]: 87%
inhibition (INH) (Rattus norvegicus [6]): Dose-dependent effect
concentration at 6 h [7]: 1000 nM
SMILES: CCCCc1ccccc1NCc1ccc(C(=O)Nc2nc(CC(=O)O)cs2)s1
Activity (Mus musculus [5]): Dose-dependent effect
Activity (Rattus norvegicus [8]): Dose-dependent effect
